Legend:
Homo sapiens [1] = organism: Homo sapiens; test: Selectivity index, ratio of Ki for inhibition of FITC-labelled BAK BH3 peptide to 6His-MBP tagged recombinant human MCL-1 (172 to 327 residues) expressed in Escherichia coli assessed as inhibition constant to Ki for binding affinity to BCL-xL (unknown origin) assessed as inhibition constant
[2] = biological target: T1, Induced myeloid leukemia cell differentiation protein Mcl-1 (Homo sapiens, UniProt Q07820); test: Inhibition of FITC-labelled BAK BH3 peptide to 6His-MBP tagged recombinant human MCL-1 (172 to 327 residues) expressed in Escherichia coli assessed as inhibition constant by fluorescence polarization competition assay
T1 sequence (Q07820 whole entry, the tested form may be a part): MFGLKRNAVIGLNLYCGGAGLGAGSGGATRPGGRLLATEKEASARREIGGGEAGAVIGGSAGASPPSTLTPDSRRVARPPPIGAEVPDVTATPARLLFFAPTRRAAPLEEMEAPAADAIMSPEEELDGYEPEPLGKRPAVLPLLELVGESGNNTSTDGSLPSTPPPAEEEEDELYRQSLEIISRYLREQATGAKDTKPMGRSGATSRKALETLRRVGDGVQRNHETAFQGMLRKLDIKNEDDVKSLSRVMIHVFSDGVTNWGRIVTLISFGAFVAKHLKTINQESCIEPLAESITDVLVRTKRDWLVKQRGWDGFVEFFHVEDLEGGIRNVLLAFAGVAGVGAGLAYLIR
Procedure, shortened: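 Fluorescence polarization competition: compounds titrated into a mixture of MCL-1 (residues 172–327) and FITC-labelled BAK BH3 peptide. Displacement of the peptide was followed by the change in polarization, and Ki was derived from the competition titration.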

Bcl-2-like protein 1 = Bcl-2-like protein 1 (Homo sapiens, UniProt Q07817); test: Binding affinity to BCL-xL (unknown origin) assessed as inhibition constant
Chain of Bcl-2-like protein 1 (Q07817 whole entry, the tested form may be a part): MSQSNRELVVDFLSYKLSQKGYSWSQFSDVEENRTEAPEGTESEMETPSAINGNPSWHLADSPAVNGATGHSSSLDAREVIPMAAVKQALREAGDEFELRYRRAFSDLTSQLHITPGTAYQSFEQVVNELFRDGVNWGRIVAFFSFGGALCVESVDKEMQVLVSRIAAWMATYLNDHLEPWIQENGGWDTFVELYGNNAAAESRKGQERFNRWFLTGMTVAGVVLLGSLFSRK

Homo sapiens [3] = organism: Homo sapiens; test: Selectivity index, ratio of Ki for inhibition of FITC-labelled BAK BH3 peptide to MCL-1 (172 to 327 residues) (unknown origin) assessed as inhibition constant to Ki for binding affinity to BCL-xL (unknown origin) assessed as inhibition constant
[4] = biological target: T1, Induced myeloid leukemia cell differentiation protein Mcl-1; test: Binding affinity to MCL-1 (unknown origin) assessed as inhibition constant

Compound | Ratio Ki (Homo sapiens [1]) | Ki (Bcl-2-like protein 1) [nM] | further results
CC(C)CN(c1ccc(C(=O)O)c(O)c1)S(=O)(=O)c1ccc(-c2ccccc2)cc1 | 2.63 |  | 
Cc1cc(Oc2ccc(S(=O)(=O)N(CC(C)C)c3ccc(O)c(C(=O)O)c3)cc2)cc(C)c1Cl | 4.96 |  | 
Cc1cc(Oc2ccc(S(=O)(=O)N(c3ccc(C(=O)O)c(O)c3)C3CCCC3)cc2)cc(C)c1Cl | 1.08 | 1910 | Ki [2]: 1760 nM
Cc1cc(Oc2ccc(S(=O)(=O)N3CC(C(=O)O)Cc4ccccc43)cc2)cc(C)c1Cl (racemic) |  | 5010 | Ratio Ki (Homo sapiens [3]): 42
CC(C)CN(c1ccc(C(=O)O)c(O)c1)S(=O)(=O)c1ccc(Oc2ccccc2)cc1 | 3.12 |  | 
CC(C)CN(c1ccc(C(=O)O)c(O)c1)S(=O)(=O)c1ccc2ccccc2c1 | 3.12 |  | 
CC(C)CN(c1ccc(O)c(C(=O)O)c1)S(=O)(=O)c1ccc2ccccc2c1 | 5.94 |  | 
Cc1cc(Oc2ccc(S(=O)(=O)N3CCCc4cc(C(=O)O)ccc43)cc2)cc(C)c1Cl |  | 3560 | Ki [4]: 2730 nM
Cc1cc(Oc2ccc(S(=O)(=O)N(CC(C)C)c3ccc(C(=O)O)c(O)c3)cc2)cc(C)c1Cl | 2.09 | 1630 | Ki [2]: 778 nM
Cc1cc(Oc2ccc(S(=O)(=O)N(Cc3ccccc3)c3ccc(C(=O)O)c(O)c3)cc2)cc(C)c1Cl | 2.65 |  | 
CC(C)CN(c1ccc(C(=O)O)c(O)c1)S(=O)(=O)c1ccccc1 | 0.8 |  | 
CC(C)CN(c1ccc(O)c(C(=O)O)c1)S(=O)(=O)c1ccc(-c2ccccc2)cc1 | 1.59 |  | 
CC(C)CN(c1ccc(O)c(C(=O)O)c1)S(=O)(=O)c1ccccc1 | 1.06 | 49300 | 

Source: ChEMBL document CHEMBL5230167, “Discovery of N-sulfonylated aminosalicylic acids as dual MCL-1/BCL-xL inhibitors” (RSC Med Chem, 2023)
